# Test results as given in ChEMBL document CHEMBL3585325, “Discovery of (1R,2S)-2-{[(2,4-Dimethylpyrimidin-5-yl)oxy]methyl}-2-(3-fluorophenyl)-N-(5-fluoropyridin-2-yl)cyclopropanecarboxamide (E2006): A Potent and Efficacious Oral Orexin Receptor Antagonist” (J Med Chem, 2015).
# What was measured:
# [1] = biological target: Voltage-gated inwardly rectifying potassium channel KCNH2 (Homo sapiens, UniProt Q12809); test: Inhibition of human ERG
# [2] = Metabolic stability in human liver microsomes assessed as residual ratio at 0.1 uM after 15 mins by LC-MS analysis; assay type: ADME; settings: read-out: Stability
# In short: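 Compound at 0.1 μM in 0.1% DMSO incubated with human liver microsomes (0.2 mg/mL), with or without an NADPH-generating system, for 15 min at 37 °C. Reaction stopped with acetonitrile/methanol (7:3) containing propranolol internal standard. Parent compound was measured by LC-MS; residual ratio given with NADPH relative to without.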
# [3] = Half life in C57BL/6NCrlCrlj mouse at 10 mg/kg, po by LC-MS/MS analysis; assay type: ADME, organism-based; settings: in vivo
# In short: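 Male C57BL/6NCrlCrlj mice dosed orally at 10 mg/kg in 10% Cremophor EL, 5% DMSO in saline. Tail-vein blood was taken at set time points and spun to plasma. Quantified by LC-MS/MS (MRM, positive mode) with internal standard and a 1/x²-weighted calibration. Parameters came from noncompartmental analysis.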
# Cytochrome P450 1A2 = biological target: T1, Cytochrome P450 1A2 (Homo sapiens, UniProt P05177); test: Inhibition of CYP1A2 in human liver microsomes using phenacetin as susbtrate incubated for 30 mins prior to substrate addition for 10 mins by LC-MS/MS analysis; assay type: ADME
# T1 sequence (P05177 whole entry): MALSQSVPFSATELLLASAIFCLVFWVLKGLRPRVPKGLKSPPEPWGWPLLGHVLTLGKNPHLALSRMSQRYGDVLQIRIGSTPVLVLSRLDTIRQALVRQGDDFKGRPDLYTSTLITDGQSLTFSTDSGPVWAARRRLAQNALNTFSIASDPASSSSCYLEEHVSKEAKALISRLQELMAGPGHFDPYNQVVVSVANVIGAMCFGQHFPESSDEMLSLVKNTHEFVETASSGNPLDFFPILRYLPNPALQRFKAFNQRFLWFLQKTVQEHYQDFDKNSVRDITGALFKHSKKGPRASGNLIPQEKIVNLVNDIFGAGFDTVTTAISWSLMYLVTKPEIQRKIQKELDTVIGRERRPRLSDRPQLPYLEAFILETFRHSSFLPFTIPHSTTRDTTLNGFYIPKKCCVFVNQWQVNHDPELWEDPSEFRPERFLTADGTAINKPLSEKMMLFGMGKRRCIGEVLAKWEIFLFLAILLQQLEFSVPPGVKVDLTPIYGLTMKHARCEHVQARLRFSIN
# Voltage-gated inwardly rectifying potassium channel KCNH2, sequence (Q12809 whole entry): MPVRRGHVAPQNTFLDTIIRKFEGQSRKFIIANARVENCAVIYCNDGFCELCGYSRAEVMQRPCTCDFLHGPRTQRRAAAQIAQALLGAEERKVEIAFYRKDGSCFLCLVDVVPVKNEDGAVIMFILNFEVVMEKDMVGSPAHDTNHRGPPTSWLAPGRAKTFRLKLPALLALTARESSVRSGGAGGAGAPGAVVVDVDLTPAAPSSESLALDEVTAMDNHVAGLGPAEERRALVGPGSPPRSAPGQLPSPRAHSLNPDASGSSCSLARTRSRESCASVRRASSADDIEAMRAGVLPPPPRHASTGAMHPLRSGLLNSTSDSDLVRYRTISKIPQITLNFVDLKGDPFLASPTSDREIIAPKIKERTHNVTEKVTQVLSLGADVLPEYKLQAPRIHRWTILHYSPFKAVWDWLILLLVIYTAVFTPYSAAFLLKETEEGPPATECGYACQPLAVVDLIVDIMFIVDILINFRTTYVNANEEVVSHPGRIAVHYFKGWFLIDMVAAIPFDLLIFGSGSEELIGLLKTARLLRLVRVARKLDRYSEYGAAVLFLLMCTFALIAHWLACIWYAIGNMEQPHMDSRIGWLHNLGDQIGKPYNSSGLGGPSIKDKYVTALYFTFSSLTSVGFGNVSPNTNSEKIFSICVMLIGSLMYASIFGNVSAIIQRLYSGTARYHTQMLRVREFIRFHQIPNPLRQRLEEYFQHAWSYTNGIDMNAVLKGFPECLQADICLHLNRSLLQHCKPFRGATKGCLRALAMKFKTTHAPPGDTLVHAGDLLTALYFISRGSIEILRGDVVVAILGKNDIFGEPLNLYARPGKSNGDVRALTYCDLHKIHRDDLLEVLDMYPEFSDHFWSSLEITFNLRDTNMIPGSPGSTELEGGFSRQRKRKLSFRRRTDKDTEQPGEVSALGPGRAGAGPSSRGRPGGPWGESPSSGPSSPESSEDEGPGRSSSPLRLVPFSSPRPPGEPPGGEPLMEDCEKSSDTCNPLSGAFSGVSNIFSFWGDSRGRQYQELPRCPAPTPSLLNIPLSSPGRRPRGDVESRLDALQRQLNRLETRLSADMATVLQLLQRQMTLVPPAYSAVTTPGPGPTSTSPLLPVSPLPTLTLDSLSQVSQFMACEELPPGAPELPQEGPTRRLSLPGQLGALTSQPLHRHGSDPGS
smiles,measurement,setting,value
Cc1ncc(OC[C@@]2(c3cccc(F)c3)C[C@H]2C(=O)Nc2ccc(F)cn2)c(C)n1 [LEMBOREXANT],IC50,[1],6.1 µM
same,"remaining at 0.25 h, 0.1 µM",[2],90%
same,half-life,[3],2.2 h
same,IC50,Cytochrome P450 1A2,> 20 µM
